From ChEMBL document CHEMBL1134279, “Synthesis, nicotinic acetylcholine receptor binding, and antinociceptive properties of 2-exo-2-(2'-substituted-3'-phenyl-5'-pyridinyl)-7-azabicyclo[2.2.1]heptanes. Novel nicotinic antagonist” (J Med Chem, 2001)
The source made the active and inactive calls. The calls are words filed in the database; no cut-off is given here.

How the values were obtained:
[1] = Inhibition of [3H]epibatidine binding at the alpha beta nicotinic AChR in male rat cerebral cortex; assay type: tissue-based
[2] = species: Mus musculus; assay: Compound was tested for inhibition of antinociceptive effect of nicotine in mice by hotplate assay; NA=Inactive; assay type: functional, organism-based
How it was run: (§1)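 Antagonism was tested in male ICR mice given test agent sc, measuring blockade of nicotine-induced antinociception in tail-flick or hot-plate tests. Potency is expressed as AD50 in mg/kg with confidence limits.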

[3] = species: Mus musculus; assay: Compound was tested for inhibition of antinociceptive effect of nicotine in mice by tail-flick assay; NA=Inactive; assay type: functional, organism-based; how it was run: as §1
[4] = tested on: Mus musculus; assay: Compound at 10 mg/Kg was tested for antinociception in mice by hotplate assay; assay type: functional
How it was run: (§2)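 Male ICR mice were given test agent and assessed for antinociception by tail-flick or hot-plate. Results are expressed as ED50 in mg/kg with confidence limits, or as percent effect at a single stated mg/kg dose.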

[5] = tested on: Mus musculus; assay: Compound at 10 mg/Kg was tested for antinociception in mice by tail-flick assay; assay type: functional; how it was run: as §2
[6] = tested on: Mus musculus; assay: Compound at 10 mg/Kg was tested for hypothermia in mice; assay type: functional
How it was run: (§3)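 Male ICR mice were dosed and body temperature or locomotor activity was recorded. Values are ED50 in mg/kg with confidence limits, or the effect (change in °C for temperature) at a single stated mg/kg dose.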

[7] = species: Mus musculus; assay: Compound was tested to block the antinociceptive effect of nicotine in mice by hotplate assay; assay type: functional; how it was run: as §1
[8] = species: Mus musculus; assay: Compound was tested to block the antinociceptive effect of nicotine in mice by tail-flick assay; assay type: functional; how it was run: as §1
[9] = tested on: Mus musculus; assay: Compound at 15 mg/Kg was tested for antinociception in mice by hotplate assay; assay type: functional; how it was run: as §2
[10] = tested on: Mus musculus; assay: Compound at 15 mg/Kg was tested for antinociception in mice by tail-flick assay; assay type: functional; how it was run: as §2
[11] = species: Mus musculus; assay: Effective dose for antinociception in mice was determined by hotplate assay
[12] = species: Mus musculus; assay: Effective dose for antinociception in mice was determined by tail-flick assay
[13] = species: Mus musculus; assay: Effective dose for hypomotility in mice was determined; assay type: functional; how it was run: as §3
[14] = species: Mus musculus; assay: Effective dose for hypothermia in mice was determined

Compound | Ki [1] | Temperature [6] | AD50 [7] | AD50 [8] | Effect [9] | Effect [10] | further results
CN(C)c1ncc(C2CC3CCC2N3)cc1-c1ccccc1 (configuration not stated) | 57.5 nM |  |  |  |  |  | 
Nc1ccc(C2CC3CCC2N3)cn1 (configuration not stated) | 1.3 nM |  |  |  |  |  | 
Clc1ncc(C2CC3CCC2N3)cc1-c1ccccc1 (configuration not stated) | 0.021 nM |  |  |  |  |  | 
Nc1ncc(C2CC3CCC2N3)cc1-c1ccccc1 (configuration not stated) | 0.33 nM | -0.5 °C |  |  |  |  | AD50 [2]: inactive; AD50 [3]: inactive; Effect [4]: 15%; Effect [5]: 2%
Fc1ncc(C2CC3CCC2N3)cc1-c1ccccc1 (single isomer, unassigned; (+)) | 0.24 nM | -0.4 °C | 2.4 mg/kg | 1 mg/kg | 8% | 7% | 
CN1CCC[C@H]1c1cccnc1 [NICOTINE] |  |  |  |  |  |  | ED50 [11]: 0.004 mg/kg; ED50 [12]: 0.006 mg/kg; ED50 [13]: 0.5 mg/kg; ED50 [14]: 0.004 mg/kg
Fc1ccc(C2CC3CCC2N3)cn1 (configuration not stated) | 0.027 nM |  |  |  |  |  | 
Fc1ncc(C2CC3CCC2N3)cc1-c1ccccc1 (racemic) |  | -0.5 °C | 1.2 mg/kg | 0.5 mg/kg | 4% | 3% | ED50 [13]: 4.7 mg/kg
Fc1ncc(C2CC3CCC2N3)cc1-c1ccccc1 (stereo in doubt; (-)-5a) | 0.26 nM | -0.8 °C | 0.7 mg/kg | 0.08 mg/kg | 10% | 5% | 
